Laboratory results as given in ChEMBL document CHEMBL5653623 (J Pharmacol Exp Ther, 2015).
Activity calls are given as the source filed them. The calls are words filed in the database; no cut-off is given here.

Assays:
Mus musculus [1] = test: Effect on histological changes in 20 weeks old MitoPark mouse lung assessed as slight enlargement of alveolar epithelial cells at 30 mg/kg/day administered for 15 weeks by hematoxylin and eosin staining based microscopic analysis; assay type: functional, organism-based
Method in brief: (§1)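 MitoPark mice were fed diet targeting 30 mg/kg/day or vehicle for 15 weeks and euthanized at 20 weeks of age (n=5/group). Kidney and lung were fixed in 10% neutral buffered formalin, paraffin-embedded, sectioned at 5 µm, H&E-stained and examined microscopically.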

[2] = AUC in C57Bl/6 mouse at 2 mg/kg, iv measured after 480 mins by LC-MS/MS analysis; assay type: ADME, organism-based; conditions: in vivo
Method in brief: (§2)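 Male C57Bl/6 mice (20-25 g) given a single IV dose (2 mg/kg) or oral dose (10 mg/kg). Blood was sampled at 5, 15, 30, 60, 120, 240, 360 and 480 min and plasma prepared by centrifugation. Plasma drug levels were measured by LC/MS/MS. Values are mean (CV%), N=3.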

Mus musculus [3] = test: Effect on behavioral phenotype in 11 weeks old MitoPark mouse assessed as decreased locomotor activity at 30 mg/kg/day administered for 6 weeks and measured after 60 mins truScan photo beam activity system analysis; assay type: functional, organism-based
Method in brief: (§3)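 MitoPark mice, 5 weeks old, were allocated by baseline 60-min LMA to untreated diet or diet targeting 30 mg/kg/day (reformulated every 3 weeks). Wild-type littermates received vehicle diet. Body weight and food intake were recorded weekly. 60-min LMA (distance, rearing) was run at 8, 11, 14 and 17 weeks of age.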

[4] = MRT in C57Bl/6 mouse at 2 mg/kg, iv measured after 480 mins by LC-MS/MS analysis; assay type: ADME, organism-based; conditions: in vivo; method in brief: as §2
Mus musculus [5] = test: Effect on histological changes in 20 weeks old MitoPark mouse kidney assessed as kidney darkening at 30 mg/kg/day administered for 15 weeks by hematoxylin and eosin staining based microscopic analysis; assay type: functional, organism-based; method in brief: as §1
[6] = Effect on spontaneous locomotor activity in C57Bl/6 mouse assessed as rearing behaviour administered for 11 days by truScan photo beam activity system analysis; assay type: toxicity; conditions: in vivo, 264 h, time 11 day
Method in brief: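 Male C57Bl/6 mice, singly housed on a reversed 12 h light cycle, were fed diet formulated to give 3, 10, 30, 60 or 120 mg/kg/day (assumes 3 g/day intake) or untreated diet for 11 days. Body weight and food intake were monitored. Spontaneous locomotion and rearing were recorded over 60 min. On day 11, mice were euthanized 4, 8 or 24 h after dark onset and plasma and brain drug levels measured; n = 5 per group.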

Mus musculus [7] = test: Effect on behavioral phenotype in MitoPark mouse at baseline assessed as higher rearing behavior at 30 mg/kg/day administered for 3 weeks and measured after 60 mins; assay type: functional, organism-based; method in brief: as §3
[8] = target: Sodium-dependent noradrenaline transporter (Homo sapiens, UniProt P23975); test: Inhibition of norepinephrine transporter (unknown origin)
Method in brief: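 Radioligand binding selectivity screen was run at 10 μM, mean of three determinations. Where inhibition exceeded 50%, full concentration-displacement curves were run in triplicate and IC50 was obtained by nonlinear least-squares regression.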

[9] = target: T1, Dual specificity protein kinase TTK (Homo sapiens, UniProt P33981); test: Inhibition of TTK (unknown origin)
T1 sequence (P33981 whole entry): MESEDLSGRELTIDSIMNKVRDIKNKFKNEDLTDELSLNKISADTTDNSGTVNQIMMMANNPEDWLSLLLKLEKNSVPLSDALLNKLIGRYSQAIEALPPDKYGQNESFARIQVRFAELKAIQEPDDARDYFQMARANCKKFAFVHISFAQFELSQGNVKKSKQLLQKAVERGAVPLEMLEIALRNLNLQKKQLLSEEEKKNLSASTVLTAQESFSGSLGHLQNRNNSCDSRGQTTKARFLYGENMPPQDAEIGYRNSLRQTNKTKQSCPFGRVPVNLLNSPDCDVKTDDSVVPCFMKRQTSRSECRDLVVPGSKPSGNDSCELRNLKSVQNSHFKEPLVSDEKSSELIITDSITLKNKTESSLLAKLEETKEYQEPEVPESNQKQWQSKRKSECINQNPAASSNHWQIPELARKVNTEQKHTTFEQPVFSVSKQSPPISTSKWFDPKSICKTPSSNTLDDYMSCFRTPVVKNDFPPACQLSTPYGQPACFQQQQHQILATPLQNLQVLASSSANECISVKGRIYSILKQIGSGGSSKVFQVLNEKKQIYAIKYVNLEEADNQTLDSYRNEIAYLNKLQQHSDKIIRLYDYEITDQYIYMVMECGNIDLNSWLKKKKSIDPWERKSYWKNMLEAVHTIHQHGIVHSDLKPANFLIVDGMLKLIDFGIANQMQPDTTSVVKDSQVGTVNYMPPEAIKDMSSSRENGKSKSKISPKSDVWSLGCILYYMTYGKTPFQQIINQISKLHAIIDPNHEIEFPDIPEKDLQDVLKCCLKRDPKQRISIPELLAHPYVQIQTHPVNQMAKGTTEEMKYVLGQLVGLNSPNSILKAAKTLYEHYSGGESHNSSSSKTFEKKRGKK

Mus musculus [10] = test: Effect on histological changes in 20 weeks old MitoPark mouse kidney assessed as accumulation of pigment in renal cortical tubules at 30 mg/kg/day administered for 15 weeks by hematoxylin and eosin staining based microscopic analysis; assay type: functional, organism-based; method in brief: as §1
[11] = target: Leucine-rich repeat serine/threonine-protein kinase 2 (Mus musculus) (UniProt Q5S006); test: In vivo inhibition of LRRK2 in C57Bl/6 mouse brain assessed as decrease in pSer935 LRRK2 measured after 1 hr by Western blotting analysis; assay type: functional, organism-based; conditions: dose 1-100 mg/kg, route po
Method in brief: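 Male C57Bl/6 mice, 20-25 g. Single oral dose of 1-100 mg/kg suspended in 30% Captisol (10 mL/kg), or vehicle, given 1 h before CO2 euthanasia. Cortex frozen on dry ice and pSer935 LRRK2 read by Western blot. n = 5 per group.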

[12] = MRT in C57Bl/6 mouse at 10 mg/kg, po measured after 480 mins by LC-MS/MS analysis; assay type: ADME, organism-based; conditions: in vivo; method in brief: as §2
Mus musculus [13] = test: Effect on behavioral changes in 8 weeks old MitoPark mouse striatum assessed as DOPAC level at 30 mg/kg/day administered for 3 weeks by HPLC analysis; assay type: functional
Method in brief: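 Striatum from MitoPark mice on diet targeting 30 mg/kg/day or vehicle diet (wild-type littermate controls) was homogenized by sonication in 0.1 M acid at 0.1 g/mL. Samples were held 60 min at 4 °C and centrifuged. Dopamine, DOPAC and HVA were measured by HPLC with electrochemical detection against a 3,4-DHBA internal standard and standard curves. Mean ± SEM.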

Chain of Sodium-dependent noradrenaline transporter (P23975 whole entry): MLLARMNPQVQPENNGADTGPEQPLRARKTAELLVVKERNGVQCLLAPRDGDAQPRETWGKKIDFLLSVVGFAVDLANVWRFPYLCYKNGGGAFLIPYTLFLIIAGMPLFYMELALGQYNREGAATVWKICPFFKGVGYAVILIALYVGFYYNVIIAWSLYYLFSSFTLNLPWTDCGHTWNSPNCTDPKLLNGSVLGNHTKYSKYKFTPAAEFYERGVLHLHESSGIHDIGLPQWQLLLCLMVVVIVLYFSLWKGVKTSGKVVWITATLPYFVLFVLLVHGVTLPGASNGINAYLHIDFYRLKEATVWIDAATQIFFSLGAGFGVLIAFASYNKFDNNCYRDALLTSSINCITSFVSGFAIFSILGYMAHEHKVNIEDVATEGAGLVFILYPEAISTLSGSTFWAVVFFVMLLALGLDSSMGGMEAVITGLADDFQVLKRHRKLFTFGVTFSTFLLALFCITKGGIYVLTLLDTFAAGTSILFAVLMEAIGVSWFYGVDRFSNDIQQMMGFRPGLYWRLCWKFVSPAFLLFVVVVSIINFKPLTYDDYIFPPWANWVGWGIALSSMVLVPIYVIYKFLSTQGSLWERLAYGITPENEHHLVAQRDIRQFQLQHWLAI
Chain of Leucine-rich repeat serine/threonine-protein kinase 2 (Mus musculus) (Q5S006 whole entry): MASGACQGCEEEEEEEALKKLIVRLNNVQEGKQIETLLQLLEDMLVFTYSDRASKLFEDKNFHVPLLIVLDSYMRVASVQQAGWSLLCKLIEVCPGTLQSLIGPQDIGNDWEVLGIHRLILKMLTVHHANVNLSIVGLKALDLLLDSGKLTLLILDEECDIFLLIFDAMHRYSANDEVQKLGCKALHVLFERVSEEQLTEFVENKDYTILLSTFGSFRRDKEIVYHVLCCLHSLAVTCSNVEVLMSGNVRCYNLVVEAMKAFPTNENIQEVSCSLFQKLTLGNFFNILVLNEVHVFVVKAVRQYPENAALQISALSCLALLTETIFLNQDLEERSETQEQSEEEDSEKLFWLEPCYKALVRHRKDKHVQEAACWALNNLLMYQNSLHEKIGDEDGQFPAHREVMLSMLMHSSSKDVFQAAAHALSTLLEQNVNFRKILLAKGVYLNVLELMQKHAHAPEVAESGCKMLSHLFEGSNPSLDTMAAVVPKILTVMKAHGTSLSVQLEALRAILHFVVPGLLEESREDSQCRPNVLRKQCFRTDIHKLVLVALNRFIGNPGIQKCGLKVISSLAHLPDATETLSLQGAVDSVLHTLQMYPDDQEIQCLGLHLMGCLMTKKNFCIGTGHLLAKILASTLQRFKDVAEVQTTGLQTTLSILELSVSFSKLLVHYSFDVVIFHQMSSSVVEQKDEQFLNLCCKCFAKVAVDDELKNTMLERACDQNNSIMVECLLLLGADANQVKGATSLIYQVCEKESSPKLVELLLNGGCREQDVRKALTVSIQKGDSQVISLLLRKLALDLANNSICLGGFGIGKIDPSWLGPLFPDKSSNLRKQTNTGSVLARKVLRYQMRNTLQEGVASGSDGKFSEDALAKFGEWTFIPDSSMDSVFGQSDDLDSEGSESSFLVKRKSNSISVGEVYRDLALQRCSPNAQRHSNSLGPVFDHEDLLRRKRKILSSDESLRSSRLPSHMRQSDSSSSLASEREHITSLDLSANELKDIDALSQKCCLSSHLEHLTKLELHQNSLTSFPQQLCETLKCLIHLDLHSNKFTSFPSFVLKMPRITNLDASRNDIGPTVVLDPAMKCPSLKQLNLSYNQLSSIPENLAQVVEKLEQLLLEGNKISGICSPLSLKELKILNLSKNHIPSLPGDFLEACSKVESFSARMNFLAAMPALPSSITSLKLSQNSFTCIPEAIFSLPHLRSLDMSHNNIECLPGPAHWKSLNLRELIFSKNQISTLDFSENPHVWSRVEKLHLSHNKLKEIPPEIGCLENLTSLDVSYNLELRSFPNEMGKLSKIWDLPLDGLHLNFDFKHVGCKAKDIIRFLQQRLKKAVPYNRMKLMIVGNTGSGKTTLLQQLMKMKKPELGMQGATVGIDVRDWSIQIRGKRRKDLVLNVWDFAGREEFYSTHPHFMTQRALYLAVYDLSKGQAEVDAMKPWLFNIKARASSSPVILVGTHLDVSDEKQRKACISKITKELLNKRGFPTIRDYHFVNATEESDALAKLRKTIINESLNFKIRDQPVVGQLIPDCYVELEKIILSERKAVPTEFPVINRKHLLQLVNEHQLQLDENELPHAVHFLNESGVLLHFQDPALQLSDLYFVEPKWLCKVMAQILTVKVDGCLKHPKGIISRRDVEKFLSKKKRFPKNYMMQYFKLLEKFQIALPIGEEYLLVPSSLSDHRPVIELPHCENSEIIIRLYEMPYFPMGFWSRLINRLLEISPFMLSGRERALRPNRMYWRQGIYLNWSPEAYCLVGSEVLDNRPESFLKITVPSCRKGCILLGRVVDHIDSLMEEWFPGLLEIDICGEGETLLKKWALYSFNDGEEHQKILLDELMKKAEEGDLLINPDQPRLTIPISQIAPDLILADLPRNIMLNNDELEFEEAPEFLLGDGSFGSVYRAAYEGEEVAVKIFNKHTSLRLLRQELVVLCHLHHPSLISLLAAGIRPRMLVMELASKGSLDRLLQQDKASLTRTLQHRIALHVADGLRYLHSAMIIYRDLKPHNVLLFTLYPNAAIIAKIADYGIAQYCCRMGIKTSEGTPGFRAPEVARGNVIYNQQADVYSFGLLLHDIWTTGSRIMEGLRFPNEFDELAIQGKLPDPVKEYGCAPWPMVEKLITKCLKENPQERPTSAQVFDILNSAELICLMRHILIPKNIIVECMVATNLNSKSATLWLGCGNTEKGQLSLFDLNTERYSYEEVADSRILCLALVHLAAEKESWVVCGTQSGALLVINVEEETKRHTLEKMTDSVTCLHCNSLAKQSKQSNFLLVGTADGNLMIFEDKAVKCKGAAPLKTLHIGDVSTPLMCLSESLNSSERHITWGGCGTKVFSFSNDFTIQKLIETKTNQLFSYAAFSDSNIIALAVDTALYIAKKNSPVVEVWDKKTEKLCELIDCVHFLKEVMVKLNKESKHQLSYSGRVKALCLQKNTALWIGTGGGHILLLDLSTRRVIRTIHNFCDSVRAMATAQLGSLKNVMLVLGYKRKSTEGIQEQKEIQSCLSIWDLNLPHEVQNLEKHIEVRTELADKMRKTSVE

AUC at 8 h [2]: 0.664 µM·h
MRT [4]: 2.7 h
IC50 [8]: 3.8 µM
IC50 [9]: 935 nM
inhibition [11]: Dose-Dependent Effect
MRT [12]: 11 h
SMILES: C[C@@H]1CN(c2cc(-c3n[nH]c4ccc(OC5(C)CC5)cc34)ncn2)C[C@H](C)O1 [MLi-2]
Activity (Mus musculus [1]): Active
Activity (Mus musculus [3]): Active
Activity (Mus musculus [5]): inactive
Activity [6]: Non-Toxic
Activity (Mus musculus [7]): Active
Activity (Mus musculus [10]): inactive
Activity (Mus musculus [13]): 8966 ng/g
